Data set [1] in a line: (§1) Growth inhibition of African green monkey Vero cells after 48 hrs by sulforhodamine B assay. It counts as cell-based. The note with it: chlorocebus sabaeus, Vero cells. An outline of the steps:
(§2)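 Tumour lines from NCI and Vero from the Rio de Janeiro Cell Bank, grown in RPMI 1640 with 5% fetal bovine serum, with penicillin:streptomycin added to experimental cultures. Each compound was tested at four 10-fold dilutions; sulforhodamine B staining at time zero and 48 h. Proliferation was calculated against T0 and drug-free controls, and GI50 came from sigmoidal regression of the concentration-response curves. Representative experiment in triplicate.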

For another data set, the system named is Vero. Described as §1. It counts as cell-based. The note with it: chlorocebus sabaeus, vero, 48 h. In outline:
as §2

The test system of another data set is 786-0. Briefly: Growth inhibition of human 786-0 cells after 48 hrs by sulforhodamine B assay. The note with it: 786-0, 48 h. In kind it is functional. In outline:
as §2

A further data set deals with K562. The data set is described as follows: Growth inhibition of human K562 cells after 48 hrs by sulforhodamine B assay. In kind it is functional. To be noted: K562, 48 h. An outline of the steps: as §2
The test system of another data set is HT-29. The data set is described as follows: Growth inhibition of human HT-29 cells after 48 hrs by sulforhodamine B assay. It counts as functional. To be noted: HT-29, 48 h. In outline:
as §2

A short description of data set [2]: Growth inhibition of human UACC62 cells after 48 hrs by sulforhodamine B assay. It counts as functional. The note with it: UACC-62, 48 h. In outline: as §2
Data set [3] deals with PC-3. Briefly: Cytotoxicity against human PC3 cells assessed as cell death after 48 hrs by sulforhodamine B assay. It counts as functional. In outline:
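NCI-supplied tumour cells in RPMI 1640 with 5% fetal bovine serum; experimental cultures also had penicillin:streptomycin. Cells were exposed for 48 h to four 10-fold concentrations (0.25 to 250 […]), with readings at time zero and at 48 h. LC50 (concentration giving 50% cell death) came from sigmoidal regression of concentration–response curves.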

Data set [4] can be described thus: Growth inhibition of human NCI-ADR-RES cells after 48 hrs by sulforhodamine B assay. In kind it is functional. An outline of the steps: as §2
In data set [5] the test system is PC-3. Briefly: Growth inhibition of human PC3 cells after 48 hrs by sulforhodamine B assay. It counts as functional. To be noted: PC-3, 48 h. In outline:
as §2

The subject of another data set is MCF7. Briefly: Growth inhibition of human MCF7 cells after 48 hrs by sulforhodamine B assay. The note with it: MCF7, 48 h. It counts as functional. An outline of the steps:
as §2

A further data set concerns NCI-H460. Briefly: Growth inhibition of human NCI-H460 cells after 48 hrs by sulforhodamine B assay. The note with it: NCI-H460, 48 h. It counts as functional. An outline of the steps:
as §2

The next data set has as its system U-251. Briefly: Growth inhibition of human U251 cells after 48 hrs by sulforhodamine B assay. In kind it is functional. The note with it: U-251, 48 h. In outline:
as §2

Data set [6] in a line: Growth inhibition of human OVCAR3 cells after 48 hrs by sulforhodamine B assay. In kind it is functional. The note with it: OVCAR-3, 48 h. An outline of the steps: as §2
Data set [7] in a line: Ratio of compound GI50 to paclitaxel GI50 for African green monkey Vero cells. In kind it is ADME, cell-based. The note with it: chlorocebus sabaeus, read-out: RatioGI50.

Each structure is given as a SMILES string. Active and inactive are the calls of the source. No cut-off for these calls is given here.

Turning to `CC1=CC[C@H](C(C)(C)NC(=S)N/N=C/c2ccccc2)CC1`, halving of growth in data set [1] (GI50 at 48 h) required 20.5 µM. In addition, the TGI is over 100 µM in the data set with Vero; 67 µM with 786-0; 47.6 µM with K562; 22.2 µM in the data set with HT-29; over 100 µM in data set [2]; over 100 µM in data set [4]. Also, the TGI in the data set on PC-3 [5] came out at 5.7 µM; with MCF7, 84.4 µM; in the data set on NCI-H460 it was 53.9 µM; in the data set on U-251, 71.4 µM; in [6], 20.6 µM. The GI50 is 9.9 µM in the data set on 786-0; 6.3 µM in the data set on K562; 8.8 µM with HT-29; 31.6 µM in data set [2]; over 100 µM in [4]; 1.3 µM in the data set with PC-3 [5]. The GI50 was 8.4 µM in the data set on MCF7, 13 µM in the data set with NCI-H460, 26.3 µM with U-251 and 8.7 µM in data set [6]. Further, the outcome in the data set with PC-3 [3] was Active.

For the molecule `CC1=CC[C@H](C(C)(C)NC(=S)N/N=C/c2ccc(N(C)C)cc2)CC1`, in [1], the GI50 at 48 h was 75.6 µM. Besides, the total growth inhibition concentration (TGI) (in the data set on Vero; in the data set on 786-0; in the data set with K562; in the data set on HT-29; in data set [2]; in data set [4]) was over 100 µM in each case. Further, the TGI in the data set on PC-3 [5] is under 0.7 µM; in the data set with MCF7, over 100 µM; with NCI-H460 it was over 100 µM; with U-251, over 100 µM; in data set [6], over 100 µM. Besides, the GI50 in the data set on 786-0 was 87 µM; in the data set with K562 it was 22.6 µM; with HT-29 it was 46.5 µM; in [2], 45.1 µM; in data set [4], over 100 µM; in the data set with PC-3 [5] it was under 0.04 µM. The GI50 in the data set on MCF7 is 26.8 µM; in the data set on NCI-H460 it was 53.4 µM; in the data set with U-251 it was 57.7 µM; in data set [6] it was over 100 µM. Moreover, the outcome in the data set with PC-3 [3] was Active.

Regarding `COc1ccc(/C=N/NC(=S)NC(C)(C)[C@H]2CC=C(C)CC2)cc1`, the GI50 at 48 h in data set [1] was found to be 12.2 µM. Also, the TGI was found to be 70.1 µM in the data set with Vero; 29.6 µM in the data set with 786-0; 30.7 µM with K562; 33.6 µM in the data set on HT-29; 70.4 µM in data set [2]; 50.4 µM in [4]. The TGI in the data set on PC-3 [5] was found to be 1.2 µM; with MCF7, 37.7 µM; with NCI-H460, 47.8 µM; in the data set with U-251, 71.9 µM; in [6], 21.2 µM. Further, the GI50 in the data set on 786-0 was 8.9 µM; in the data set on K562, 1.5 µM; with HT-29, 8.4 µM; in data set [2], 13.3 µM; in data set [4], 43.8 µM; in the data set on PC-3 [5], under 0.04 µM. The GI50 in the data set on MCF7 was 31.2 µM; in the data set with NCI-H460 it was 22.5 µM; in the data set with U-251 it was 11.4 µM; in [6], 7.9 µM. In the data set on PC-3 [3], the result was Active.

Consider `CC1=CC[C@H](C(C)(C)NC(=S)N/N=C/c2ccccc2[N+](=O)[O-])CC1`, for which, in data set [1], the GI50 at 48 h turned out to be 21.6 µM. In addition, the concentration for total growth inhibition (TGI) was over 100 µM in the data set with Vero; over 100 µM in the data set on 786-0; over 100 µM in the data set on K562; 70.8 µM in the data set on HT-29; 92.2 µM in [2]; over 100 µM in [4]. Also, the TGI is 6.4 µM in the data set with PC-3 [5]; 94.7 µM in the data set on MCF7; 32.7 µM in the data set with NCI-H460; over 100 µM in the data set on U-251; 25.8 µM in data set [6]. The GI50 in the data set with 786-0 came to 68.5 µM; with K562 it was 0.3 µM; in the data set on HT-29, 7.9 µM; in data set [2], 10.6 µM; in data set [4], 19.2 µM; in the data set on PC-3 [5] it was 1.7 µM. Moreover, the GI50 with MCF7 came out at 1.2 µM; in the data set on NCI-H460 it was 5 µM; with U-251 it was 20.2 µM; in [6], 8.5 µM. Moreover, the outcome in the data set on PC-3 [3] was Active.

Molecule `CC1=CC[C@H](C(C)(C)NC(=S)N/N=C/c2ccccc2O)CC1` showed a concentration for 50% growth inhibition (GI50) at 48 h in data set [1] of 3.1 µM. Further, the concentration for total growth inhibition (TGI) in the data set on Vero was 11.2 µM; in the data set with 786-0, 12.1 µM; in the data set on K562, over 100 µM; in the data set on HT-29, 16.6 µM; in data set [2] it was 10.8 µM; in data set [4] it was 10.9 µM. The TGI came to 0.9 µM in the data set on PC-3 [5]; 17.5 µM in the data set with MCF7; 8.4 µM with NCI-H460; 10.6 µM in the data set with U-251; 11.8 µM in data set [6]. The GI50 in the data set on 786-0 was 4.6 µM; with K562, 0.8 µM; in the data set with HT-29, 10.9 µM; in data set [2], 2.8 µM; in [4], 3.7 µM; with PC-3 [5], under 0.04 µM. The GI50 in the data set on MCF7 was 2.2 µM; with NCI-H460, 1.9 µM; in the data set on U-251, 6.4 µM; in data set [6] it was 5.5 µM. Moreover, the CC50 with PC-3 [3] (PC-3, 48 h, read-out: LC50 (the source's name)) came out at 12.3 µM. In data set [7], the selectivity ratio was determined as 100.

For the origin of these results see ChEMBL document CHEMBL3232876, “Novel R-(+)-limonene-based thiosemicarbazones and their antitumor activity against human tumor cell lines” (Eur J Med Chem, 2014).
